Most compounds without a hit are left out; they make up all but 4.4% or so of the library.
HTR2A ag: mouse HTR2A agonism via beta-arrestin recruitment; CHO-K1 mHTR2A beta-arrestin complementation, luminescence; percent of 30 µM serotonin response; P35363; actives 0.66% (n = 360,000); activation, % at 7.6 µM; AID 624169;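 active = activation above a run cutoff, the mean activation of all tested compounds plus 3 SD, cut at about 14% in these data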;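 note: 0% = plate median of compound wells and 100% = 30 µM serotonin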
Tb MetRS inh: Trypanosoma brucei MetRS inhibition | purified T. brucei MetRS, ATP depletion, Kinase-Glo luminescence | actives 0.4% (n = 360,000) | inhibition, % at 11.9 µM;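 active = inhibition above a per-plate cutoff of the control wells' mean inhibition plus 3 SD, cut at about 5.5% in these data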;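 note: 0% = DMSO wells median and 100% = median of wells with control inhibitor compound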
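Measured by: Kinase-Glo luciferase luminescence reporting remaining unconsumed ATP. Material: purified T. brucei MetRS enzyme. Doses: 11.9 µM compound single dose, 0.9% DMSO. Medium: HEPES buffer containing pyrophosphatase, BSA, spermine, DTT. Times: 15 min preincubation, 2 h reaction, all 25 °C. Reagent: methionine, ATP and bulk E. coli tRNA.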
AHR act: activates the human aryl hydrocarbon receptor; P35869; AHR-responsive luciferase reporter cells, luminescence; activation, % at 5 µM; actives 2.5% (n = 320,000); in the data active = activation above about 47%;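 note: 0% = vehicle wells and 100% = reference agonist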
Target sequence (P35869 whole entry, looked up): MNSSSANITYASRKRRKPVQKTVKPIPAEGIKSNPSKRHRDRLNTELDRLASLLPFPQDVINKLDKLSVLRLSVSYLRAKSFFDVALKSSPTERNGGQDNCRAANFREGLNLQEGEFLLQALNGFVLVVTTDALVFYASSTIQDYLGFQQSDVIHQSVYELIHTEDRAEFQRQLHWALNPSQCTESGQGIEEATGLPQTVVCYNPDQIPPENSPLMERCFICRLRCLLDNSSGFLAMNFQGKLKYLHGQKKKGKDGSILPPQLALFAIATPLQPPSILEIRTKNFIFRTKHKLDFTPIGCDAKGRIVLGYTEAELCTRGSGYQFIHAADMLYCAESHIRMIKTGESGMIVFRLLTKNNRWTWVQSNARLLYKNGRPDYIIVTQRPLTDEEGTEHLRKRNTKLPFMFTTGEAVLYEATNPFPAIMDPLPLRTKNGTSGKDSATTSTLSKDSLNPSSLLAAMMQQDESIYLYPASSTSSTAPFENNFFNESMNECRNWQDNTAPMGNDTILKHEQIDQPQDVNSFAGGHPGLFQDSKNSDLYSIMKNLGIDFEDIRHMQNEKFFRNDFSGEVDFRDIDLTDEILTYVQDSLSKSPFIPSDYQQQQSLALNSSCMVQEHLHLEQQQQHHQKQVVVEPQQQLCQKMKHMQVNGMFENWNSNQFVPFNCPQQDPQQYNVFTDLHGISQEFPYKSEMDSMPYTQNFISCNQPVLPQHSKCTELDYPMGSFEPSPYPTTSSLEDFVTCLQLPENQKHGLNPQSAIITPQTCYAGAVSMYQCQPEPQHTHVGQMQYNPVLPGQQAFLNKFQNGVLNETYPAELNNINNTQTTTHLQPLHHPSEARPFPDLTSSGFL
MsrA act: activates bovine MsrA enzyme. actives 0.3% (n = 360,000). purified bovine MsrA, absorbance read-out. activation, % at 10.6 µM; in the data active = activation above about 7.5%;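 note: 0% = vehicle and 100% = reference activator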
MsrA inhibitor: bovine MsrA inhibition; purified bovine MsrA, absorbance read-out; inhibition, % at 15.5 µM; actives 0.75% (n = 360,000); in the data active = inhibition above about 4.5%;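 note: 0% = vehicle wells with enzyme and 100% = reference inhibitor wells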
AI-2 QS modul: Vibrio harveyi AI-2 quorum sensing modulation; Vibrio harveyi JMH597 AI-2 luminescence/OD600 ratio, 9 h; hits give low values; strain lacks LuxN and CqsS sensors; 0 = neutral-control median; activity change, % at 7.5 µM; actives 0.4% (n = 300,000); AID 2094; in the data active = activity change below about -75%, passing the limit was not always enough;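 note: luminescence divided by OD600 gain over 9 h not by final OD600 alone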
OPRM1 ag: OPRM1 agonism in mouse HTR2A counterscreen; shares compounds with HTR2A ag; U2OS OPRM1 beta-arrestin PathHunter, luminescence; DMSO 0%, DAMGO 9.3 µM 100%; activation, % at 9.3 µM; actives 5.3% (n = 2,300);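 active = mean activation above the mean of DMSO-only wells plus 3 SD, cut at about 0.5% in these data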
HTR2A ag conf: mouse HTR2A agonism confirmed; shares compounds with HTR2A ag; CHO-K1 PathHunter beta-arrestin recruitment, luminescence; DMSO 0%, 30 µM serotonin 100%; activation, % at 7.6 µM; actives 19% (n = 2,300);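 active = mean activation across triplicates above the hit threshold derived in the original primary screen, cut at about 15% in these data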
The depositor's hits bear a star; · = not tested or not shown.

SMILES	HTR2A ag	Tb MetRS inh	AHR act	MsrA act	MsrA inhibitor	AI-2 QS modul	OPRM1 ag	HTR2A ag conf
CC(C)C(=O)Nc1ccc(C(=O)NNC(=S)NC(=O)c2ccco2)cc1	15*	-1	-1	-2	1	82	-1	2
COc1ccc(CNC(=S)Nc2cccc(C)c2)cc1	-5	-1	3	-1	0	-51	·	·
c1ccc(COc2cccc(CN3CCN(c4ccccn4)CC3)c2)cc1	36*	0	4	-2	-1	5	-1	93*
Cc1occc1C(=O)N1CCN(c2ccc(Cl)c(Cl)c2)CC1	36*	0	-2	-9	0	-29	0	13
O=C(O)c1ccc(N=Nc2c(O)[nH]c3ccc(Br)cc23)cc1	-7	-1	14	-2	0	5	·	·
C=CCn1c(SCc2nc3ccccc3[nH]2)nnc1-c1ccccn1	19*	3	3	-1	0	23	-1	-4
CC1=C(C(=O)N(C(C)C)C(C)C)CC(CC(=O)NCCN2CCOCC2)C(=O)N1Cc1ccccc1 (centres undefined)	0	-1	·	-3	0	·	·	·
Cc1ccc(NC(=O)C2CCC(=O)N2C(=O)OCc2ccccc2)cc1 (centres undefined)	-6	0	-1	-3	0	7	·	·
O=C(C[n+]1ccccc1)N1CCCc2ccccc21	20*	0	-1	0	0	8	0	2
Cc1ccc2cc(CN(CC3CCCO3)C(=S)Nc3ccccc3)c(=O)[nH]c2c1 (centres undefined)	-1	-1	14	-1	-1	8	·	·
CCOP(=O)(OCC)C(Nc1ccc(OC)cc1)c1ccco1 (centres undefined)	19*	0	-1	-2	0	6	-1	-3
Cc1csc2c(N3CCN(C(=O)c4ccc(C(C)(C)C)cc4)CC3)ncnc12	2	0	1	1	3	39	·	·
COC(=O)[C@@]1(Sc2ccc(C)cc2)CC(=O)N[C@@H]1c1ccc(C(F)(F)F)cc1	15*	-1	·	-4	0	·	0.8*	3
Cc1cc(Cl)ccc1OC(C)C(=O)NC(C)C1CCCO1 (centres undefined)	16*	0	1	-1	1	-2	0	-3
Cc1cc(C)n(/N=C/c2ccc(O)cc2)c(=O)c1C#N	20*	0	1	-5	3	9	-1	-4
Fc1ccc(-c2ccc3c(n2)CCCN3Cc2ccccc2C(F)(F)F)cc1	·	·	·	·	1	·	·	·
Cc1ccc(CNS(=O)(=O)c2c(C(=O)N3CCCCC3)c(C)n(C)c2C)o1	-1	0	1	-1	-1	36	·	·
COc1ccc(/C=N/N=C2/NC(=O)C(CC(=O)NC(C)C)S2)cc1 (centres undefined)	5	0	2	-5	1	34	·	·
COc1ccc(C)cc1NC(=O)C1CCCN(S(=O)(=O)c2cccnc2)C1 (centres undefined)	9	0	10	0	1	·	·	·
COc1ccc(C)cc1NC(=O)COC(=O)CCC(=O)c1cccs1	1	-1	1	-2	-1	·	·	·
Cc1ccc(NC(=O)CN(C)C(=O)CSc2ccccc2F)cc1	1	0	2	-2	-1	·	·	·
CCCCN(Cc1ccco1)S(=O)(=O)c1csc(C(N)=O)c1	-2	1	0	-6	0	14	·	·
C[C@@H]1Cn2cnc(C(=O)N3CCN(C(=O)OC(C)(C)C)CC3)c2C(=O)N1	·	·	·	·	1	·	·	·
O=C1C=C(c2ccc(F)cc2OCc2ccccc2)C[C@@H](c2ccc(F)cc2)C1	16*	1	4	0	0	·	-1	-9
Cc1ccc(C(=O)N(C)[C@H]2C[C@H]3c4[nH]c5c(-c6ccccc6)cccc5c4CCN3C(=O)[C@H]2[C@H](C)O)cc1	·	·	·	·	0	·	·	·
SMILES	HTR2A ag	Tb MetRS inh	AHR act	MsrA act	MsrA inhibitor	AI-2 QS modul	OPRM1 ag	HTR2A ag conf
CCCCCCCCNCCS(=O)(=O)NCc1ccc(OC)cc1	-1	0	·	-1	0	·	·	·
COc1cccc(OC)c1C(=O)OCCCOC(=O)c1c(OC)cccc1OC	0	0	6	-5	-1	38	·	·
O=S1(=O)CC(N2CCN(Cc3ccccc3F)CC2)CN1Cc1cn(Cc2cccc(Cl)c2)nn1 (centres undefined)	15*	-1	·	-6	1	·	-1	3
C/C(=N\NC(=O)c1ccc(O)cc1)c1cccc(NC(=O)c2ccccc2C)c1	-3	0	16	0	0	3	·	·
Cc1cc(Cl)ccc1OCC(=O)OCC(=O)NC1CCCC1	16*	0	0	-6	1	·	0.5*	2
CC(=NNS(=O)(=O)c1cccc([N+](=O)[O-])c1)c1ccc(-n2ccnc2)cc1	15*	0	47	-3	1	·	-1	-5
CC(CCc1ccccc1)NC(=O)CN1CCc2ccccc2C1 (centres undefined)	25*	-2	0	-12	2	8	-1	60*
COc1cccc(C=Nc2cc(C)cc(C)c2)c1O	-1	0	0	-1	0	26	·	·
CCn1nc(NC(=O)CC(C)C)c2cc3ccc(C)cc3nc21	14*	0	41	-1	4	4	0	-5
CC(=O)Nc1ccc(NC(=O)CCc2ccc(C)o2)cc1	3	0	2	-3	-1	13	·	·
O=C(Nc1ccc(-c2n[nH]c(=S)o2)cc1)c1ccccc1Cl	17*	-1	6	-1	2	23	-1	5
CCOC(=O)C(=O)/C(C#N)=C/Nc1ccc(F)cc1	0	0	3	-4	0	13	·	·
CCN1CCCC1Cn1cnc2c([nH]c3cccc(Cl)c32)c1=O (centres undefined)	-8	-1	15	-7	0	-1	·	·
O=C(NCCCN1CCN(c2cccc(Cl)c2)CC1)c1cccc(N2CCCC2=O)c1	17*	-1	2	2	1	1	-1	4
CCCCCC1C(=O)C[C@@H]2CCN3C(=O)CCC[C@H]1[C@H]23 (some centres undefined)	17*	0	·	-4	-1	·	-1	-3
c1ccc2c(c1)[nH]c1c(N3CCSCC3)ncnc12	15*	0	42	-5	1	·	0	-2
